Experimental data collected from several papers.
Lines come from different studies, so protocols differ.
Target: Serine/threonine-protein kinase LATS1 (LATS1, Homo sapiens, UniProt O95835)
One construct used (O95835 1-1130): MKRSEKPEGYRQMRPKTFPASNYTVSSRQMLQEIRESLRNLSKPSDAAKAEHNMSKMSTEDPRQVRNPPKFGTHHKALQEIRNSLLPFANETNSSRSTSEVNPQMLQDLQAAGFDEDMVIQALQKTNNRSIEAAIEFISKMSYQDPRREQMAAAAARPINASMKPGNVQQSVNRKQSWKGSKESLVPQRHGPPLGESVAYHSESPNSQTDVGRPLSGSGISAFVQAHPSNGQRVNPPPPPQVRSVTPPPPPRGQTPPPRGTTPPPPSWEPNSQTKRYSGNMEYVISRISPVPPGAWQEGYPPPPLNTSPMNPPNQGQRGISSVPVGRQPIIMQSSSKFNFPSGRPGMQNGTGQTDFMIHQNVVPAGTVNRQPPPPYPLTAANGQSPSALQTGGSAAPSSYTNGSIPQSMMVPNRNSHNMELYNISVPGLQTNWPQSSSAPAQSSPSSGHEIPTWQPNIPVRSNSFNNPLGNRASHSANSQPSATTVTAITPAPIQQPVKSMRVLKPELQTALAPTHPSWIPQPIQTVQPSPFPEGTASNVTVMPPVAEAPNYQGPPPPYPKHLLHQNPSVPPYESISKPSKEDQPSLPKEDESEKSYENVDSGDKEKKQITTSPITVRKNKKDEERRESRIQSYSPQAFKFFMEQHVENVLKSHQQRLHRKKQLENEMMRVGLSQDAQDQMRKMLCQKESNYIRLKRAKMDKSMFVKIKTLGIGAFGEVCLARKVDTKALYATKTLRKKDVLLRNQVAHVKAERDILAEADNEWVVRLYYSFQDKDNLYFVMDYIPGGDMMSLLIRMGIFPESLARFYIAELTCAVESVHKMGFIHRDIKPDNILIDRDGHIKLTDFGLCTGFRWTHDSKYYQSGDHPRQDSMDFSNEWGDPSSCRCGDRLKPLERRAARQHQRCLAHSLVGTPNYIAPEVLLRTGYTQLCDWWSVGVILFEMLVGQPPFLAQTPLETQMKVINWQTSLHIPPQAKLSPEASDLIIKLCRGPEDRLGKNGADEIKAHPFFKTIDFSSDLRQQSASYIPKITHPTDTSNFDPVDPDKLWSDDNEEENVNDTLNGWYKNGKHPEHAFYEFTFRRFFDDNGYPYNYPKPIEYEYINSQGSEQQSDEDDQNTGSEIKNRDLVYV

With `CC#CC(=O)N1CCC[C@H]1c1nc(-c2ccc(C(=O)Nc3ccccn3)cc2)c2c(N)nccn12` the inhibition was 7% (enzyme activity, inhibitor; 1 µM).
`CCCCC(=O)Nc1ccc(-c2ccc3ncn(CCC)c(=O)c3c2)cn1` has a remaining binding of 86% (binding, competition with immobilised ligand; 0.5 µM).
For `C=CC(=O)N1CCC([C@@H]2CCNc3c(C(N)=O)c(-c4ccc(Oc5ccccc5)cc4)nn32)CC1`, the inhibition was 0% (enzyme activity, inhibitor; 1 µM).
With `Cc1cc(-c2ccnc3[nH]cc(F)c23)cc(F)c1[C@@]1(O)[C@H](C)CN(C(=O)CN)C[C@@H]1C` the residence time was 7.3 min (binding, TR-FRET).
The remaining signal of `C[C@H]1CC[C@H](n2c3cnccc3c3cnc(Nc4ccc5c(n4)CCN(C(=O)CO)C5)nc32)CC1` is reported as 47% (cell-free assay; 1 µM).
The residence time of `Cc1cc(-c2ccnc3[nH]cc(F)c23)cc(F)c1[C@@]1(O)[C@H](C)CN(C2CCS(=O)(=O)CC2)C[C@@H]1C` is reported as 9.1 min (binding, TR-FRET).
For `C1=C/COCc2cc(ccc2OCCN2CCCC2)Nc2nccc(n2)-c2cccc(c2)COC/1`, the remaining binding was 100% (binding; 0.1 µM).
The remaining binding of `CN1CCN(C(=O)c2ccc(NC(=O)Nc3ccc(N(C)c4ccnc(Nc5ccc(CS(C)(=O)=O)cc5)n4)cc3)cc2)CC1` is reported as 68% (binding; 1 µM).
